Consider one compound from PMC5019276 (International Journal of Nanomedicine, 2016).

Data set [1] has as its system HT-29 cells. Description: In vitro cytotoxicity, MTT assay. Format: cell-based. The following applies: Homo sapiens, HT-29, read-out: IC50 (half maximal inhibitory concentration). In outline:
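HT-29 cells were grown in RPMI-1640 with 10% FBS and 1% penicillin/streptomycin. They were seeded at 3–5×10^4 cells/well and cultured 24 h at 37°C in humid 5% CO2. Drug-loaded and blank nanoparticles were then tested by MTT, with absorbance read at 490 nm. Viability (%) = absorbance of treated cells / absorbance of untreated cells × 100. Triplicates; mean ± SD (n=3).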

Data set [2] is described as follows: In vitro drug release by dialysis. Format: physicochemical. The note with it: pH 2.0, 5.0 and 6.8, after 72 hours. The procedure, abridged: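 Dialysis (MWCO 6–8 kDa): 2.5 mL of nanoparticle or free-drug solution (drug 0.2 mg/mL) against 10 mL medium. Media were 0.05 M glycine–HCl pH 2.0, 0.05 M phosphate pH 5.0 and 0.05 M phosphate pH 6.8, each with 1% ascorbic acid and 0.1% BHT. Stirred at 37°C for 72 h; 3.0 mL withdrawn at intervals and replaced. Drug measured by C18 HPLC at 420 nm. Run three times.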

The test system of data set [3] is HT-29 cells. Put plainly: Intracellular uptake by fluorescence microscopy. The note with it: 7.5 μg/mL, 3 hours, 37°C. Format: cell-based, Human. In outline: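 HT-29 cells were seeded at 2.5×10^4 cells/well and incubated overnight at 37°C in 5% CO2. They were exposed to free drug or drug-loaded nanoparticles at 7.5 μg/mL for 3 h at 37°C, with untreated and blank-nanoparticle controls. Cells were rinsed three times with 37°C PBS. Imaging used fluorescence microscopy with 420–490 nm excitation and 490–560 nm emission.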

Data set [4] in a line: In vivo oral administration and pharmacokinetics. Set-up: species or system rats. The following applies: plasma, 100 mg/kg.

Molecules are shown by their SMILES. Converted amounts (≈) assume the structure as drawn.

With `COc1cc(/C=C/C(=O)CC(=O)/C=C/c2ccc(O)c(OC)c2)ccc1O` [Cur, Curcumin], in the data set with HT-29 cells [1], the IC50 turned out to be 28.5 µg/mL (≈ 77.4 µM). Also, the “release after 72 hours (in words)” value in data set [2] is reported as “completed its release/diffusion”. Also, the “fluorescence of cells (cell uptake)” value in the data set with HT-29 cells [3] is “relatively faint”. Also, in data set [4] (male, Sprague Dawley, rat, po), the concentration peaked (Cmax) at 11000 ± 1170 ng/mL, the MRT last was 4.33 ± 0.67 h, the Tmax is 1 h and the half-life is 0.9 ± 0.89 h. Further, in data set [4] (oral), the “AUC0–24 hours” value came out at 65120 ± 7420 ng·h/mL.
